# Source: PubChem
# Only some compounds are listed: those with a hit (about 3.4% of all), similar ones and a draw of the others.
# CHT inh = human CHT choline transport inhibition; Q9GZV3; CHT-expressing cells, membrane potential dye, choline response; active compounds read low; B-score at 10 µM; hit rate 0.86% among 310,000;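 active = B-score over 3 SD under the library average, and starting fluorescence ratio not unusually high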;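 note: choline stimulus applied at its EC90 after an EC20 pre-addition; B-score computed on integrated fluorescence ratio after choline addition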
# TMEM16A act = activates or potentiates the mouse TMEM16A chloride channel | HEK293 TMEM16A/YFP-H148Q/I152L, iodide quench fluorescence; active compounds read low | B-score at 10 µM | Q8BHY3 | hit rate 0.3% among 340,000;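 active = fluorescence-ratio B-score plate-corrected deviation score at least 3 library SD below zero, with starting fluorescence score within 5 deviations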;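 note: channel opened by trigger with iodide after compound preincubation; score built on the fluorescence ratio of max minus min over baseline; more negative score means more quench and so TMEM16A activation or potentiation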
# Target sequence (Q8BHY3 whole entry, looked up): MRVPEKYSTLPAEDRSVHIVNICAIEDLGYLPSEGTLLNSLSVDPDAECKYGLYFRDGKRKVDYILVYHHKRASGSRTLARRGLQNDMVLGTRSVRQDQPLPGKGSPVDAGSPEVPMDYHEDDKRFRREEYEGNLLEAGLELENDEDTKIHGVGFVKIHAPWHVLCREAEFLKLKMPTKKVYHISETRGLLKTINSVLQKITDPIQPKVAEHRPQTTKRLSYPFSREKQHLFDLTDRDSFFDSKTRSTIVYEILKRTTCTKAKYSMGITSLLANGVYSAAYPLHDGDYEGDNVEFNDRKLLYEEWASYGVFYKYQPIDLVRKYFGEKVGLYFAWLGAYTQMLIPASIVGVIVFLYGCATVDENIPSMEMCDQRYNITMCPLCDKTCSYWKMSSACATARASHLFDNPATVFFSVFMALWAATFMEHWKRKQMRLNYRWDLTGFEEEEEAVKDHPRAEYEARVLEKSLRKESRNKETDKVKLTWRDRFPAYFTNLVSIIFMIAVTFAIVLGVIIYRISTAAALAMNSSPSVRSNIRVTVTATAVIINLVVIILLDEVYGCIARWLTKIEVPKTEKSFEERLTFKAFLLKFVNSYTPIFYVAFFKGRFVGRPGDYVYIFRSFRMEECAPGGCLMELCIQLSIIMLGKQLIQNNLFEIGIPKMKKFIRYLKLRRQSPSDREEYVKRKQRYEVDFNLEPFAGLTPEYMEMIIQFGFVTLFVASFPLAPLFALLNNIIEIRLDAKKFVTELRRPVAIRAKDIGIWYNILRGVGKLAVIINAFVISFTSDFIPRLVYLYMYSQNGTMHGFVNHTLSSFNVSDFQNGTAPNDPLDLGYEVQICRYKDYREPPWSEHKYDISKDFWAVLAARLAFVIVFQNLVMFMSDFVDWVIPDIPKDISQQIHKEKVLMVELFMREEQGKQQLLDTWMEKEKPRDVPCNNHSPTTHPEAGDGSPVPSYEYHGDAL
# CHT PAM = allosteric activators of human choline transporter CHT. Q9GZV3. CHT-expressing cells, membrane potential dye, choline EC20; active compounds read high; LV-AA mutant CHT in HEK293 cells. B-score at 10 µM. hit rate 0.49% among 310,000. AID 488977;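 active = initial fluorescence not abnormally high and integrated response B-score, plate-corrected, over 3 SD above library mean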
# VIM-2 inhibitor = blocks Pseudomonas aeruginosa VIM-2 metallo-beta-lactamase. AID 1527. hit rate 0.89% among 290,000. purified VIM-2, nitrocefin hydrolysis, epi-absorbance fluorescence. inhibition, % at 5.6 µM;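 active = inhibition above the mean of all tested compounds plus 3 SD, cutoff set per screening run, cut at about 7.5% in these data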;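 note: red hydrolysis product quenches plate fluorescence so inhibitors raise well fluorescence; 0% = enzyme with DMSO and 100% = DMSO without enzyme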
# IMP-1 inh = blocks Pseudomonas aeruginosa IMP-1 metallo-beta-lactamase | purified IMP-1, nitrocefin hydrolysis, epi-absorbance fluorescence | inhibition, % at 5.6 µM | hit rate 0.45% among 290,000 | AID 1556;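 active = inhibition above the mean plus 3 SD of all compounds in the same screening run, cut at about 4.5% in these data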;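 note: 0% = IMP-1 with DMSO and 100% = DMSO wells lacking enzyme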
#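 System: Purified IMP-1 | Read-out basis: Percent enzyme inhibition | Controls: IMP-1 with DMSO as 0%, enzyme-free DMSO as 100% | Replicates: One well per compound | Doses: 5.6 µM nominal single concentration | Detection: Epi-absorbance fluorescence, 480 nm excitation, 530 nm emission | Incubation: 25 °C, 15 min preincubation, 25 min reaction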
# TMEM16A inh = mouse TMEM16A channel inhibition, primary screen. AID 588511. HEK293 TMEM16A/YFP iodide influx fluorescence, ionomycin. normalized B-score (activity score, 25-100; higher = stronger inhibition) at 10 µM. hit rate 1.2% among 310,000;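 active = ratio plate-corrected score three or more library SD toward inhibition, starting fluorescence score within five deviations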;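 note: score derived from kinetic fluorescence span divided by baseline fluorescence per well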
# The depositor's hits bear a star; i = inactive; · = no result shown.
SMILES,CHT inh,TMEM16A act,CHT PAM,VIM-2 inhibitor,IMP-1 inh,TMEM16A inh
O=C(NC1CCCCC1)c1sc(=S)n2c1[nH]c(=O)c1ccccc12,i,i,i,0,-2,100*
O=C(OCCCCN1C(=O)c2ccccc2C1=O)c1ccc(S(=O)(=O)N2CCCC2)cc1,i,i,i,-4,-4,25*
CCCc1nc2nc(C)c(NS(=O)(=O)c3ccc(Cl)cc3)c(=O)n2[nH]1,i,i,i,-1,-1,i
Cc1ccc(S(=O)(=O)NCC(=O)OCc2nnc(-c3ccccc3)o2)cc1,i,i,i,-1,-3,i
CSc1ccccc1NC(=O)CSCc1ccc(C)cc1,i,-20*,i,-3,-2,i
O=C(Nc1ccc([N+](=O)[O-])cc1Cl)c1cc(Cl)ccc1O,i,i,i,·,·,100*
O=C(NCc1ccccc1Cl)c1ccc(S(=O)(=O)Nc2cccc(C(F)(F)F)c2)cc1,i,i,i,-2,-2,100*
O=C(NCc1cccnc1)C1c2ccccc2C(=O)N1Cc1ccco1 (stereo unspecified),i,i,i,0,4.6*,i
CC1(CCc2ccccc2)NC(=O)N(CC(=O)Nc2ccc(OC(F)F)cc2)C1=O (stereo unspecified),·,i,·,·,·,·
O=C(c1ccco1)N1CCN(c2c([N+](=O)[O-])nn(-c3cccc(Cl)c3)[n+]2[O-])CC1,i,i,i,-3,7.8*,i
NCCCC[C@H]1CN=C(N)N1CCc1cccc2ccccc12,i,i,i,·,·,i
O=C(Nc1ccc(Cl)cc1)N(Cc1nnc2n1CCCCC2)c1ccccc1,i,i,i,0,5.4*,i
Cc1cccc2c(=O)cc(C)n(Cc3ccccc3)c12,i,i,i,0,-2,i
COc1ccc(CCC(=O)OCC(=O)Nc2sccc2C(N)=O)cc1,·,-5.31*,·,·,·,·
O=C(N/N=C/c1sc(N2CCOCC2)nc1-c1ccccc1)c1ccccc1Cl,i,i,i,-2,-1,i
C=C[C@@]1(C)CC(=O)[C@]2(O)[C@@]3(C)[C@@H](O)CCC(C)(C)[C@@H]3[C@H](O)[C@H](OC(C)=O)[C@@]2(C)O1,-6.42*,i,i,·,·,i
COc1ccc(-c2csc(NC(=O)c3cccs3)c2C(=O)O)cc1OC,i,-41*,i,3,-1,i
O=C(Nc1ccc(-n2cnnn2)cc1)C1CCCN1C(=O)NC1CCCCC1 (stereo unspecified),i,i,i,-2,-3,i
Cc1ccc(C2=NN(Cc3nnc(-c4ccccc4)o3)C(=O)SC2)cc1,i,i,i,2,1,25*
Cc1onc(-c2ccccc2Cl)c1C(=O)NC(=S)NCC(=O)c1ccccc1,i,-9*,i,-3,-2,i
COC(=O)[C@]1(Cc2ccccc2)N[C@H](c2ccc(-c3cccc(Cl)c3)cc2)[C@@H]2C(=O)N(C)C(=O)[C@@H]21,i,i,i,·,·,i
COCCn1ccc2c(OCC(=O)NCc3ccc(C)cc3)cccc2c1=O,i,i,i,·,·,i
Cc1cc(C)n2c(=S)[nH]nc2n1,i,i,i,11*,-3,i
COc1cc(/C=C2/C(=N)N3C(=NC2=O)SN=C3S(C)(=O)=O)ccc1OS(=O)(=O)c1ccccc1,-6.2*,·,i,-1,-3,i
COc1ccc(-c2csc(NC(=O)c3ccccc3Br)c2C(=O)O)cc1,-6.2*,i,i,-2,-3,i
SMILES,CHT inh,TMEM16A act,CHT PAM,VIM-2 inhibitor,IMP-1 inh,TMEM16A inh
CC1CCC(C(C)C)C(OC(=O)Cn2c(-c3ccccc3)[n+](C)c3ccccc32)C1 (stereo unspecified),i,i,i,-1,-5,100*
CCc1cccc(NC(=O)Cn2c(=O)n(CCC(=O)NCC3CCCO3)c(=O)c3cc(OC)c(OC)cc32)c1 (stereo unspecified),i,i,i,-2,-1,i
Cc1cccc(N2CCN(C(=O)CCC(=O)N3CCOc4ccc(Cl)cc43)CC2C)c1 (stereo unspecified),i,i,i,-1,0,i
C/C(=N\Nc1nc(C)c(C)s1)c1ccc([N+](=O)[O-])cc1,i,-21*,i,-3,-4,i
O=C(Nc1cccc(Cl)c1)c1cc(N=Nc2ccc([N+](=O)[O-])cc2Cl)ccc1O,i,-5.7*,i,-6,-8,100*
Cc1cc(C)n2cnnc2n1,i,i,i,-1,-3,i
OC1CCCCC1,·,i,·,·,·,·
Cc1ccnc2nc(C(=O)Nc3nc4ccccc4s3)nn12,i,i,i,1,5.0*,i
CC(C)N1CCN(Cc2cc(F)ccc2-n2cccn2)CC1CCO (stereo unspecified),i,i,i,0,-2,i
CC(C)CN1C(=S)SC(C)(C)C1n1oc(=O)n(-c2ccccc2)c1=O (stereo unspecified),i,i,i,1,1,i
Cc1csc(NC(=O)c2nc3nccc(C)n3n2)n1,i,i,i,-4,-6,i
CCN(CC)CCNC(=O)c1c(O)c2cccc3c2n(c1=O)CCC3,·,i,·,11*,-6,·
COc1ccc(NC(=O)Cc2ccc(Cl)c(Cl)c2)cn1,i,i,i,-1,-2,i
CC1(C)CC(C(CC(=O)O)c2ccccc2)CCO1 (stereo unspecified),i,i,i,-3,-2,i
Cc1cc(C)nc(CCNC(=O)c2cc(COc3ccccc3)on2)n1,i,i,i,2,1,i
Cc1cc(N2CCOCC2)nc(N)n1,i,i,i,-2,-2,i
CCn1ncc([C@@H]2C[C@H]3CN(Cc4cccc(Cl)c4)C(=O)[C@]34CCCN24)c1C,i,i,i,1,1,i
Cc1cc(C)cc(C(=O)NC(=S)Nc2cccnc2)c1,i,i,i,-2,-2,i
CCOc1ccc(-n2c(C)cc(/C=C3/C(=N)N4C(=NC3=O)SN=C4S(C)(=O)=O)c2C)cc1,i,-6.3*,i,-3,-1,i
O=C(N/N=C/c1sc(=O)n(Cc2ccc(Br)cc2)c1Cl)c1ccco1,i,i,i,2,24*,i
COc1ccc(CCNS(=O)(=O)c2ccc(-n3cnnn3)c(OC)c2)cc1OC,i,-31*,i,1,-1,i
